Legend:
ΔFosB/JunD heterodimer = target: T1, ΔFosB/JunD heterodimer (Homo sapiens, UniProt P17535+P53539); format: binding
T1 sequence (P53539 1-237 isoform P53539-11): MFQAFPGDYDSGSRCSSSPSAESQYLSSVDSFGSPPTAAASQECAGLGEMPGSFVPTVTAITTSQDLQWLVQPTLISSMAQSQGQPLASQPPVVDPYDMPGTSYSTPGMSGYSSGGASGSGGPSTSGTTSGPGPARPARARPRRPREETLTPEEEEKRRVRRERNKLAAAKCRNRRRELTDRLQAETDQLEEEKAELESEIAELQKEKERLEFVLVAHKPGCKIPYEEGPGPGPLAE
T1 sequence (P17535 1-347): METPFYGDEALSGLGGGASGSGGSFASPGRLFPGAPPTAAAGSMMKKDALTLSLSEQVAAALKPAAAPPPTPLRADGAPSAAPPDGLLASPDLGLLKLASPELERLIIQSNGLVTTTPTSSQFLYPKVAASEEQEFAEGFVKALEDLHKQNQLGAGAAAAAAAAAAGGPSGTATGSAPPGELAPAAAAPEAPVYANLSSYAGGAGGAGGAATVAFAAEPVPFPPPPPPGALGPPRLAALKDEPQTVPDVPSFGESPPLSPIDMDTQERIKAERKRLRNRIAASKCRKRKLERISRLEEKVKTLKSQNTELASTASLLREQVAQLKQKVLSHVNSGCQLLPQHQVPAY
Summary of the method: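 Annealed 19-mer cdk5 AP-1 duplex, TAMRA-labelled at both 5′ ends, used at 25 nM in 20 mM HEPES pH 7.5, 150 mM NaCl. Added to test compound (10 concentrations, 0–200 μM, quadruplicate) for 5 min, then ΔFosB/JunD at 280 nM (as monomers) for 15 min. FP read at excitation 530/540 nm, emission 590 nm. Oligo-only wells set 100% inhibition. Four-parameter IC50; mean ± SD of two days.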

ΔFosB homodimer = target: T2, ΔFosB homodimer (Homo sapiens, UniProt P53539); format: binding
T2 sequence (P53539 1-237 isoform P53539-11): T1 sequence (P53539 1-237 isoform P53539-11)
Summary of the method: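 Test compound serially diluted (10 concentrations, 0–200 μM, quadruplicate). Annealed 19-mer cdk5 AP-1 duplex, TAMRA-labelled at both 5′ ends, added at 25 nM in 20 mM HEPES pH 7.5, 50 mM NaCl for 5 min. ΔFosB then added at 320 nM (as monomers) for 15 min. FP read at excitation 530 or 540 nm, emission 590 nm. Four-parameter IC50; mean ± SD of two independent days.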

Compound	activity in FP-assay against ΔFosB/JunD heterodimers (in words) (ΔFosB/JunD heterodimer)	activity in FP-assay against ΔFosB homodimers (in words) (ΔFosB homodimer)
COc1cc(OC)c2c(C(=O)O)nc3c(OC)cccc3c2c1 [Compound 25]	lacked activity	lacked activity
COc1cccc2c1N(C(C)=O)C(C(=O)O)C1CC=CC21 (stereo not shown) [Compound 13]	lacked significant activity	lacked significant activity
COc1cccc2c1NC(C(=O)O)C1CCCC21 (stereo not shown) [Compound 14]	lacked significant activity	lacked significant activity

More lines, now with the values ahead:

activity in FP-assay against ΔFosB/JunD heterodimers (in words) (ΔFosB/JunD heterodimer)	activity in FP-assay against ΔFosB homodimers (in words) (ΔFosB homodimer)	Compound
little activity even at 100 μM or higher	little activity even at 100 μM or higher	Cc1cccc2c3c(c(C(=O)O)nc12)CCC3 [Compound 21]
little activity even at 100 μM or higher	little activity even at 100 μM or higher	CCOC(=O)c1nc2c(C)cccc2c2c1CCC2 [Compound 20]
